Experimental data taken from ChEMBL document CHEMBL3588757, “Structure-based design, synthesis and biological testing of piperazine-linked bis-epipodophyllotoxin etoposide analogs” (Bioorg Med Chem, 2015).

What was measured:
Format in all cases: functional
TK-10 [1] = assay: Cytotoxicity against human TK10 cells assessed as cell growth at 50 uM by SRB assay; details: read-out: Activity
U-251 = assay: Cytotoxicity against human U251 cells by SRB assay
In short: (§1)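 NCI-60 panel screen; 5-dose testing giving GI50 per cell line, plus a single 10 µM one-dose test. Method details not given beyond the NCI screen.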

CCRF-CEM = assay: Cytotoxicity against human CCRF-CEM cells by SRB assay
SN12C = assay: Cytotoxicity against human SN12C cells assessed as cell growth at 0.005 uM by SRB assay; details: read-out: Activity
DU-145 = assay: Cytotoxicity against human DU145 cells by SRB assay
In short: (§2)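 Measured in the NCI-60 human tumour cell line panel using five-dose testing. Growth was recorded at each dose for each cell line, and a GI50 was derived for each line.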

RXF 393 = assay: Cytotoxicity against human RXF393 cells assessed as cell growth at 50 uM by SRB assay; details: read-out: Activity
SK-MEL-28 = assay: Cytotoxicity against human SK-MEL-28 cells by SRB assay; in short: as §1
RPMI-8226 = assay: Cytotoxicity against human RPMI8226 cells assessed as cell growth at 0.005 uM by SRB assay; details: read-out: Activity
T47D = assay: Cytotoxicity against human T47D cells assessed as cell growth at 5 uM by SRB assay; details: read-out: Activity
MDA-MB-435 = assay: Cytotoxicity against human MDA-MB-435 cells assessed as cell growth at 0.05 uM by SRB assay; details: read-out: Activity
IGROV-1 = assay: Cytotoxicity against human IGROV1 cells assessed as cell growth at 50 uM by SRB assay; details: read-out: Activity
SF-539 = assay: Cytotoxicity against human SF539 cells assessed as cell growth at 0.5 uM by SRB assay; details: read-out: Activity
LOX IMVI = assay: Cytotoxicity against human LOXIMVI cells assessed as cell growth at 0.05 uM by SRB assay; details: read-out: Activity
PC-3 = assay: Cytotoxicity against human PC3 cells assessed as cell growth at 5 uM by SRB assay; details: read-out: Activity
HCT-116 = assay: Cytotoxicity against human HCT116 cells assessed as cell growth at 0.5 uM by SRB assay; details: read-out: Activity; in short: as §2
SW-620 = assay: Cytotoxicity against human SW620 cells assessed as cell growth at 0.05 uM by SRB assay; details: read-out: Activity
TK-10 [2] = assay: Cytotoxicity against human TK10 cells assessed as cell growth at 5 uM by SRB assay; details: read-out: Activity
OVCAR-4 = assay: Cytotoxicity against human OVCAR4 cells assessed as cell growth at 50 uM by SRB assay; details: read-out: Activity
[3] = read-out: LC50 (the source's name)
[4] = read-out: pLC50 (the source's name) (converted)

Compound: COc1cc([C@@H]2c3cc4c(cc3[C@@H](NC(=O)CN3CCN(CCCCCCCCCCN5CCN(CC(=O)N[C@@H]6c7cc8c(cc7[C@@H](c7cc(OC)c(O)c(OC)c7)[C@H]7C(=O)OC[C@@H]76)OCO8)CC5)CC3)[C@H]3COC(=O)[C@H]23)OCO4)cc(OC)c1O
- growth at 50 µM (TK-10 [1]): -98%
- GI50 (U-251; read-out: GI50): 0.532 µM
- CC50 (U-251; [3]): 23.4 µM
- TGI (U-251; read-out: TGI): 6.27 µM
- GI50 (U-251; read-out: pGI50 (converted)): 0.537 µM
- CC50 (U-251; [4]): 23.4 µM
- TGI (U-251; read-out: pTGI (converted)): 6.31 µM
- GI50 (CCRF-CEM; read-out: GI50): 0.0809 µM
- CC50 (CCRF-CEM; [3]): > 50 µM
- GI50 (CCRF-CEM; read-out: pGI50 (converted)): 0.0813 µM
- CC50 (CCRF-CEM; [4]): > 50.1 µM
- growth at 0.005 µM (SN12C): 94%
- GI50 (DU-145; read-out: GI50): 0.153 µM
- CC50 (DU-145; [3]): 14.6 µM
- TGI (DU-145; read-out: TGI): 2.89 µM
- GI50 (DU-145; read-out: pGI50 (converted)): 0.151 µM
- CC50 (DU-145; [4]): 14.5 µM
- TGI (DU-145; read-out: pTGI (converted)): 2.88 µM
- growth at 50 µM (RXF 393): -47%
- GI50 (SK-MEL-28; read-out: GI50): 6.2 µM
- CC50 (SK-MEL-28; [3]): 29.8 µM
- TGI (SK-MEL-28; read-out: TGI): 13.6 µM
- GI50 (SK-MEL-28; read-out: pGI50 (converted)): 6.17 µM
- CC50 (SK-MEL-28; [4]): 29.5 µM
- TGI (SK-MEL-28; read-out: pTGI (converted)): 13.5 µM
- growth at 0.005 µM (RPMI-8226): 89%
- growth at 5 µM (T47D): 16%
- growth at 0.05 µM (MDA-MB-435): 87%
- growth at 50 µM (IGROV-1): -41%
- growth at 0.5 µM (SF-539): 13%
- growth at 0.05 µM (LOX IMVI): 56%
- growth at 5 µM (PC-3): 17%
- growth at 0.5 µM (HCT-116): 78%
- growth at 0.05 µM (SW-620): 75%
- growth at 5 µM (TK-10 [2]): -4%
- growth at 50 µM (OVCAR-4): -77%
